Measured values from different studies.
Each line is one published result; the experiments were not run side by side.
Target: D(2) dopamine receptor (DRD2, Homo sapiens, UniProt P14416)

O=C1c2ccccc2CCN1CCCCN1CCN(c2cccc(Cl)c2Cl)CC1  Ki (ligand displacement; radioligand): 14 nM
COc1ccc(CCC2=NCCN2CCc2ccccc2)cc1  Ki (ligand displacement; radioligand): > 10000 nM
CCCCN1CCC(COC(=O)c2ccc(N)c(OCF)c2)CC1  Ki (cell-free assay; radioligand): > 10000 nM
CCc1nc2cc(OCCCCN3CCN(c4cccc(Cl)c4Cl)CC3)ccc2s1  EC50 (cAMP; agonist; luciferase): 98 nM
COc1ccc2c(c1)C(=O)N(CCCN1CCN(c3ccccc3OC)CC1)C2  Ki (ligand displacement; radioligand): 1500 nM
CC(C)c1nc2cc(OCCCCN3CCN(c4cccc5c4OCCN5)CC3)ccc2s1  EC50 (β-arrestin recruitment; agonist): 16 nM
O=C1c2ccccc2CCN1CCCCN1CCN(c2ccccn2)CC1  Ki (ligand displacement; radioligand): 805 nM
CNC(=O)[C@@]12C[C@@H]1[C@@H](n1cnc3c(NC)nc(C#Cc4cccs4)nc31)[C@H](O)[C@@H]2O  Ki (cell-free assay; radioligand): > 10000 nM
CCOCc1nc(O)c(-c2nnc(Cc3ccc(Cl)cn3)o2)c(O)c1-c1c(OC)cccc1OC  IC50 (ligand displacement; radioligand): > 30000 nM
Oc1cccc(CCC2=NCCN2Cc2ccccc2)c1  Ki (ligand displacement; radioligand): > 10000 nM
CCN(CC)c1ccc(C2Nc3ccc(C(=O)c4ccccc4)cc3NC3=C2C(=O)CC(C)(C)C3)cc1 (centres unmarked)  Ki (cell-free assay; radioligand): > 10000 nM
Oc1cccc(CCC2=NCCN2CCc2ccccc2)c1  Ki (ligand displacement; radioligand): > 10000 nM
FC(F)(F)c1nc2cc(OCCCCN3CCN(c4cccc(Cl)c4Cl)CC3)ccc2s1  EC50 (cAMP; agonist; luciferase): 140 nM
CCO[C@H]1CCN(Cc2c(OC)cc(C)c3[nH]ccc23)[C@H](c2ccc(C(=O)O)cc2)C1  Kd (cell-free assay): > 30000 nM
